Legend:
[1] = target: T1, Glutamate receptor ionotropic, kainate (Rattus norvegicus) (UniProt P22756+Q01812+P42260+P42264+Q63273); assay: Antagonistic activity against Ionotropic glutamate receptor kainate was determined by the percentage of 45 [Ca2+] influx in cerebellar neurons at the concentration 100 uM; assay type: functional
Procedure, shortened: (§1)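 Rat cerebellar neurons (7-day-old pups, 8-9 days in culture) were given 45CaCl2 (1 µCi/mL) in Locke's buffer with 1 mM Mg2+, 50 µM kainate and 1 µM MK-801, for 15 min at room temperature. After three ice-cold washes and dissolution in 0.5 M NaOH, radioactivity and protein were measured. Results are % of net kainate-alone influx, mean ± S.E.M., n=6 from two preparations.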

[2] = target: Metabotropic glutamate receptor 1 (Rattus norvegicus, UniProt P23385); assay: Antagonistic activity against rat (mGluR) metabotropic glutamate receptor 1a stably expressed in chinese hamster ovary (CHO) cells; assay type: functional, cell-based
Procedure, shortened: (§2)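 CHO cells expressing the receptor were labelled overnight with myo-[3H]inositol in glutamine-free medium. They were then exposed to compounds for 30 min at 37 °C in Locke's buffer (HEPES, pH 7.4) with 20 mM LiCl. Inositol phosphates were extracted for 10 min with 0.1 M HCl and separated by anion-exchange chromatography.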

[3] = target: T2, Glutamate receptor ionotropic, AMPA (Rattus norvegicus) (UniProt P19491+P19492+P19493+P19490); assay: Antagonistic activity against Ionotropic glutamate receptor AMPA was determined by the percentage of 45 [Ca2+] influx in cerebellar neurons at the concentration 100 uM; assay type: functional
Procedure, shortened: (§3)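 Cerebellar neurons cultured from 7-day-old rats (used at 8-9 days) had 45Ca2+ influx (1 µCi/mL) measured over 15 min at room temperature in Locke's buffer with 1 mM Mg2+, 30 µM AMPA, 10 µM cyclothiazide and 1 µM MK-801. Cells were washed three times ice-cold, dissolved in NaOH and counted, normalized to protein. Results are % of net AMPA-alone influx, mean ± S.E.M., six measurements from two preparations.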

[4] = target: T2, Glutamate receptor ionotropic, AMPA (Rattus norvegicus); assay: Antagonistic activity against Ionotropic glutamate receptor AMPA was determined by the percentage of 45 [Ca2+] influx in cerebellar neurons at the concentration 1 mM; assay type: functional; procedure, shortened: as §3
[5] = target: T3, Glutamate NMDA receptor (Rattus norvegicus) (UniProt P35439+Q00959+Q00960+Q00961+Q62645+Q8VHN2+Q9R1M7); assay: Antagonistic activity against NMDA ionotropic glutamate receptor was determined by the percentage of 45 [Ca2+] influx in cerebellar neurons at the concentration 100 uM; assay type: functional
Procedure, shortened: (§4)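 Rat cerebellar neurons (7-day-old pups, 8-9 days in culture) were incubated for 15 min at room temperature in Mg2+-free Locke's buffer with 1 µCi/mL 45CaCl2, 100 µM NMDA, 1 µM glycine and 10 µM NBQX. Cells were washed three times with ice-cold buffer and dissolved in 0.5 M NaOH to count radioactivity and protein. Results are % of net agonist-alone influx, mean ± S.E.M. of six measurements from two culture preparations.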

[6] = target: Metabotropic glutamate receptor 4 (Rattus norvegicus, UniProt P31423); assay: Antagonistic activity against rat (mGluR) metabotropic glutamate receptor 4a stably expressed in chinese hamster ovary (CHO) cells; assay type: functional, cell-based
[7] = target: T3, Glutamate NMDA receptor (Rattus norvegicus); assay: Antagonistic activity against NMDA ionotropic glutamate receptor was determined by the percentage of 45 [Ca2+] influx in cerebellar neurons at the concentration 1 mM; assay type: functional; procedure, shortened: as §4
[8] = target: T1, Glutamate receptor ionotropic, kainate (Rattus norvegicus); assay: Antagonistic activity against Ionotropic glutamate receptor kainate was determined by the percentage of 45 [Ca2+] influx in cerebellar neurons at the concentration 1 mM; assay type: functional; procedure, shortened: as §1
[9] = target: Metabotropic glutamate receptor 5 (Rattus norvegicus, UniProt P31424); assay: Antagonistic activity against rat (mGluR) metabotropic glutamate receptor 5a stably expressed in chinese hamster ovary (CHO) cells; assay type: functional, cell-based; procedure, shortened: as §2
[10] = target: Metabotropic glutamate receptor 6 (Rattus norvegicus, UniProt P35349); assay: Antagonistic activity against rat (mGluR) metabotropic glutamate receptor 6 stably expressed in chinese hamster ovary (CHO) cells; assay type: functional, cell-based
Metabotropic glutamate receptor 6, sequence (P35349 whole entry): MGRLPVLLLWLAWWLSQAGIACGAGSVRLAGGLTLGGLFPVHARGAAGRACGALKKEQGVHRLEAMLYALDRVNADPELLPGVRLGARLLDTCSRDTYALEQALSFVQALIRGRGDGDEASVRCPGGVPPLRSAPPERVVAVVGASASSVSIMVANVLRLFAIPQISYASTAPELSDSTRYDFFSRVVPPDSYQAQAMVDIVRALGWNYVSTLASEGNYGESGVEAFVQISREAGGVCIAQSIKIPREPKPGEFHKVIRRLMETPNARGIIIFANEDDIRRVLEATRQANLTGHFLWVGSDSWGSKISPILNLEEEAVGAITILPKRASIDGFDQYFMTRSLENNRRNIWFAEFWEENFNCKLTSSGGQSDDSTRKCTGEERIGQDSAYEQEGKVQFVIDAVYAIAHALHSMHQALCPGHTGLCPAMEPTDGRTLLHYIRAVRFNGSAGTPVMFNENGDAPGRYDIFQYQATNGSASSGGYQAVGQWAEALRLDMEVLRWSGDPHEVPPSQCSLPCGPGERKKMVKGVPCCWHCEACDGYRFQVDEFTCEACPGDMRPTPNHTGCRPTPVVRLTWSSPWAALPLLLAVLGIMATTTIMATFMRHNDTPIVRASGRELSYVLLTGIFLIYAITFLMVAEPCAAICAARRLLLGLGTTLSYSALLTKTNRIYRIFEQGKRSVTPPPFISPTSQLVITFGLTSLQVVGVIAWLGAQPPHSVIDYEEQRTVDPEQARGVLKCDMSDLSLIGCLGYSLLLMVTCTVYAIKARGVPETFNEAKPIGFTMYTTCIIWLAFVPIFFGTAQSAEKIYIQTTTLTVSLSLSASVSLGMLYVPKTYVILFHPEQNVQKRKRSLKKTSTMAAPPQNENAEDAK

Metabotropic glutamate receptor 1, sequence (P23385 whole entry): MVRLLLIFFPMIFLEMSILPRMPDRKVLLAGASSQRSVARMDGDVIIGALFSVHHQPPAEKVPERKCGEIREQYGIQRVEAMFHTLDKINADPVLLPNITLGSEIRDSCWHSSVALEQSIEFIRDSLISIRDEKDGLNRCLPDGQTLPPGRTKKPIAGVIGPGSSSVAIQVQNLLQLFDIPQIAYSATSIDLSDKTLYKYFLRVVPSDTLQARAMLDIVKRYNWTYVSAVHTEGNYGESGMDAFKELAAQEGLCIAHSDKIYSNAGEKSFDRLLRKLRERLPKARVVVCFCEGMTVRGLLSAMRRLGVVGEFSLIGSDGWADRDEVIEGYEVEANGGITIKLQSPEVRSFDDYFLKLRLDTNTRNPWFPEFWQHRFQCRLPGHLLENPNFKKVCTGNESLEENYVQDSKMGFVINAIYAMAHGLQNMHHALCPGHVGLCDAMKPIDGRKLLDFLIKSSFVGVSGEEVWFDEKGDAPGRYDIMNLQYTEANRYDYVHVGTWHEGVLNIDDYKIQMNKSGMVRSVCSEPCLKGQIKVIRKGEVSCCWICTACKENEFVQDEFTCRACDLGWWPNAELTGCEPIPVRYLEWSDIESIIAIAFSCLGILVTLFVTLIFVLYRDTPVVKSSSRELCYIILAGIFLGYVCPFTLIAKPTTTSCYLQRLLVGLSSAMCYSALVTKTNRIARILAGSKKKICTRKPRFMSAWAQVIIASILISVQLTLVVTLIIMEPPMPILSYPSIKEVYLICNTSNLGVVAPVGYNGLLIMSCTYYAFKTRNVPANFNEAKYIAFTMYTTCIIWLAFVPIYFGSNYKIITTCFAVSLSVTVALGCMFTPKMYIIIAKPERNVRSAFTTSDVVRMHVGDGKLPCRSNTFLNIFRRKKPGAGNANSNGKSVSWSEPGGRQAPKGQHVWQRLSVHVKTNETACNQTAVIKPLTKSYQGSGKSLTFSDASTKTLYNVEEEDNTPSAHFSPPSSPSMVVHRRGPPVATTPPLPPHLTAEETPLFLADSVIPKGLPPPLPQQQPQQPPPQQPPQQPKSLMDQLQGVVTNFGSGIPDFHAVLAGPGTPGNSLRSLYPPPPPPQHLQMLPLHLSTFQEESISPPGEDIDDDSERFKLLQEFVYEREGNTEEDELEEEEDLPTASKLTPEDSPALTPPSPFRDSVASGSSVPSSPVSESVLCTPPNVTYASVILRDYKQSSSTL
Metabotropic glutamate receptor 5, sequence (P31424 whole entry): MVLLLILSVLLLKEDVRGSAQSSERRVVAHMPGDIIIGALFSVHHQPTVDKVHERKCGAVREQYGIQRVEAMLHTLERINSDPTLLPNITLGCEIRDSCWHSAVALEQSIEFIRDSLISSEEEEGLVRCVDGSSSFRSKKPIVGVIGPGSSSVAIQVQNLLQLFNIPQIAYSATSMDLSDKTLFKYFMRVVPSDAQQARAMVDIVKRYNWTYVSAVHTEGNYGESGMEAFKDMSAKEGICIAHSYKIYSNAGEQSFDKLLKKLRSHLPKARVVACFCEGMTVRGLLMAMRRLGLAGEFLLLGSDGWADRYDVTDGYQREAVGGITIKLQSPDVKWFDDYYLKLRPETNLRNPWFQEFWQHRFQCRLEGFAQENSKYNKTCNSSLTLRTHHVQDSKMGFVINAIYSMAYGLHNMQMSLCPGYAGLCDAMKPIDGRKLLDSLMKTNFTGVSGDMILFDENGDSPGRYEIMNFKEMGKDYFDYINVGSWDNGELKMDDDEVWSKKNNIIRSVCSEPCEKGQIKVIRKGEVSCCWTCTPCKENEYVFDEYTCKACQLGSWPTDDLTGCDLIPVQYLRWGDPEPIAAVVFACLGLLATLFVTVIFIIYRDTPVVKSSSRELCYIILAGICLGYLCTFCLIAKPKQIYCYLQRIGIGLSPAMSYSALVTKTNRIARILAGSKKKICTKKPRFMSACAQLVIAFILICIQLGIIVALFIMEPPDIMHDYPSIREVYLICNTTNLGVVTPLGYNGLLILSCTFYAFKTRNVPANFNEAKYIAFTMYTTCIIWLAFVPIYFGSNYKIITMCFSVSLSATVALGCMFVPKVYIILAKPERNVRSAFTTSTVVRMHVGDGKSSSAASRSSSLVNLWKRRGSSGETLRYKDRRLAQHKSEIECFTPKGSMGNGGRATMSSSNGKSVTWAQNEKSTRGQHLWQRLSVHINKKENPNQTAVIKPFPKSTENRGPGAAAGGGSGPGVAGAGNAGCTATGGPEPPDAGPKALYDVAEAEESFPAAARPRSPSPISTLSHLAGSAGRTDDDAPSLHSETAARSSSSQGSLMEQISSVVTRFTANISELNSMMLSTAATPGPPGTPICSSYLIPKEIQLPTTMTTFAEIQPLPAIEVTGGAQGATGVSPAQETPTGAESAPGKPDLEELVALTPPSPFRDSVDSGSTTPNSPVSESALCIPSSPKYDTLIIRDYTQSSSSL
Metabotropic glutamate receptor 4, sequence (P31423 whole entry): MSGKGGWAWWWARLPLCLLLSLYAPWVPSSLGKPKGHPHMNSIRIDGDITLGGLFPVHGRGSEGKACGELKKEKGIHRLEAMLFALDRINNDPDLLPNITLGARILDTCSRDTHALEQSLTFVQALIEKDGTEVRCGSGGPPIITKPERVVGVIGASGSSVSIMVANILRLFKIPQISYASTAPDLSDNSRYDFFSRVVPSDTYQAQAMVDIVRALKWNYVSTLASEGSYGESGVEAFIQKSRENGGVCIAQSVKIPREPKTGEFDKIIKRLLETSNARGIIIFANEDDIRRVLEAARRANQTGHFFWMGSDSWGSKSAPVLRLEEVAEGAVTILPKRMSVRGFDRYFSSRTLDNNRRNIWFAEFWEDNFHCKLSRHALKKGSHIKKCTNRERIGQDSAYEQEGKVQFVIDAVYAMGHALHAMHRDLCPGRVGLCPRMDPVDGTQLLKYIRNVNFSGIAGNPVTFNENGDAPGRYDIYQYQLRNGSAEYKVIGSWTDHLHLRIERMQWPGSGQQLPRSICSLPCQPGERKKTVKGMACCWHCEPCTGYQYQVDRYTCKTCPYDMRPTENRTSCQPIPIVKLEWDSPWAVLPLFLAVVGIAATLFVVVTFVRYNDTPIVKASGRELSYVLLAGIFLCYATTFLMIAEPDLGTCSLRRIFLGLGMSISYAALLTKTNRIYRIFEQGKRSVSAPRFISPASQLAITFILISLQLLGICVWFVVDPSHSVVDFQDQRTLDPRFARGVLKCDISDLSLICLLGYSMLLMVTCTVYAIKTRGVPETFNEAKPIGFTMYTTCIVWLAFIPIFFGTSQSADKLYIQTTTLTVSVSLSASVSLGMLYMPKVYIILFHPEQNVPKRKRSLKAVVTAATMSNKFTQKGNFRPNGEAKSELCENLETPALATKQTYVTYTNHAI

KA effect [1] [%]	EC50 [2] [µM]	AMPA effect [3] [%]	AMPA effect [4] [%]	NMDA effect [5] [%]	EC50 [6] [µM]	NMDA effect [7] [%]	KA effect [8] [%]	EC50 [9] [µM]	EC50 [10] [µM]	Compound
71	~500	98	89	105	> 1000	30	75	~1000	> 1000	C[C@](N)(Cn1oc(=O)[nH]c1=O)C(=O)O
97	~300	113	103	84	> 1000	52	105	~300	> 1000	N[C@@](Cc1ccccc1)(Cn1oc(=O)[nH]c1=O)C(=O)O
